Results published in ChEMBL document CHEMBL3865827, “A novel class of ethacrynic acid derivatives as promising drug-like potent generation of anticancer agents with established mechanism of action” (Eur J Med Chem, 2016).
Active and inactive are the calls of the source. No cut-off for these calls is given here.

How the values were obtained:
[1] = Antiproliferative activity against human HL60 cells after 24 to 72 hrs by MTS assay; format: functional, cell-based; conditions: HL-60
How it was run: (§1)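 Cells plated, then dosed 24 h later with compounds in DMSO (1% final; controls DMSO alone), exposed 24 or 72 h. Proliferation inhibition measured as previously reported (MTS/NADH reagent). IC50 from duplicate experiments over 0.5 nM–100 µM. KB grown in D-MEM with 10% fetal calf serum, penicillin, streptomycin, fungizone, 5% CO2; other lines in complete RPMI. EPC are quiescent Cyprinus carpio endothelial progenitor cells.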

HL-60 [2] = experiment: Selectivity index, ratio of IC50 for Cyprinus carpio EPC to IC50 for human HL60 cells
[3] = Antiproliferative activity against Cyprinus carpio EPC after 24 to 72 hrs by MTS assay
KB [4] = experiment: Selectivity index, ratio of IC50 for Cyprinus carpio EPC to IC50 for human KB cells
[5] = Antiproliferative activity against human KB cells after 24 to 72 hrs by MTS assay; format: functional, cell-based; how it was run: as §1
HCT-116 = experiment: Induction of necrosis in human HCT116 cells assessed as increase in LDH release at 7 uM after 24 to 48 hrs by fluorescence assay; format: functional, cell-based
MRC5 = experiment: Induction of necrosis in human MRC5 SV2 cells assessed as increase in LDH release at 7 uM after 24 to 48 hrs by fluorescence assay; format: functional, cell-based
[6] = Antiproliferative activity against human PC3 cells after 24 to 72 hrs by MTS assay; format: functional, cell-based; conditions: PC-3
[7] = Antiproliferative activity against human SKOV3 cells after 24 to 72 hrs by MTS assay; format: functional, cell-based; conditions: SK-OV-3
[8] = Antiproliferative activity against human OVCAR8 cells after 24 to 72 hrs by MTS assay; format: functional, cell-based; conditions: OVCAR-8
[9] = Antiproliferative activity against human HCT116 cells after 24 to 72 hrs by MTS assay; format: functional, cell-based; conditions: HCT-116
[10] = Antiproliferative activity against human MCF7 cells after 24 to 72 hrs by MTS assay; format: functional, cell-based
HL60 (Homo sapiens) = experiment: Effect on 24 hrs pretreated human HL60 cells assessed as reduction in endogenous GSH content at 7 uM measured for 60 mins by fluorescence assay; conditions: HL-60
KB [11] = experiment: Induction of necrosis in human KB cells assessed as increase in LDH release at 7 uM after 24 to 48 hrs by fluorescence assay; format: functional, cell-based
[12] = Cytotoxicity against human HL60 cells assessed as reduction in cell viability after 24 hrs by MTS assay; format: functional, cell-based; conditions: HL-60, 24 h
HL-60 [13] = experiment: Antiproliferative activity against human HL60 cells at 7 uM after 24 hrs by viacount-reagent based FACS analysis
[14] = Cell cycle arrest in human HL60 cells assessed as accumulation at S phase at 2.5 uM after 24 hrs by propidium iodide-staining based FACS analysis (reference value: 48.9 %); format: functional; conditions: HL-60
How it was run: (§2)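 HL60 cells, 25,000 per well, exposed 24 and 48 h to 2.5 µM compounds; controls DMSO (1% final). Propidium iodide staining, flow cytometry; fractions in sub-G1, G0/G1, S and G2/M quantified.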

[15] = Cell cycle arrest in human HL60 cells assessed as accumulation at S phase at 2.5 uM after 48 hrs by propidium iodide-staining based FACS analysis (reference value: 52.6 %); format: functional; conditions: HL-60; how it was run: as §2
[16] = Cell cycle arrest in human HL60 cells assessed as accumulation at G2/M phase at 2.5 uM after 48 hrs by propidium iodide-staining based FACS analysis (reference value: 2.2 %); format: functional; conditions: HL-60; how it was run: as §2
[17] = Cell cycle arrest in human HL60 cells assessed as accumulation at G2/M phase at 2.5 uM after 24 hrs by propidium iodide-staining based FACS analysis (reference value: 5.1 %); format: functional; conditions: HL-60; how it was run: as §2
[18] = Cell cycle arrest in human HL60 cells assessed as accumulation at G0/G1 phase at 2.5 uM after 48 hrs by propidium iodide-staining based FACS analysis (reference value: 43.8 %); format: functional; conditions: HL-60; how it was run: as §2
[19] = Cell cycle arrest in human HL60 cells assessed as accumulation at G0/G1 phase at 2.5 uM after 24 hrs by propidium iodide-staining based FACS analysis (reference value: 43.5 %); format: functional; conditions: HL-60; how it was run: as §2
[20] = Cell cycle arrest in human HL60 cells assessed as accumulation at sub G1 phase at 2.5 uM after 24 hrs by propidium iodide-staining based FACS analysis (reference value: 2.6 %); format: functional; conditions: HL-60; how it was run: as §2
[21] = Cell cycle arrest in human HL60 cells assessed as accumulation at sub G1 phase at 2.5 uM after 48 hrs by propidium iodide-staining based FACS analysis (reference value: 1.4 %); format: functional; conditions: HL-60; how it was run: as §2

| SMILES | IC50 [1] [nM] | Ratio IC50 (HL-60 [2]) | IC50 [3] [nM] | Ratio IC50 (KB [4]) | IC50 [5] [nM] | Activity (HCT-116) | Activity (MRC5) | further results |
| --- | --- | --- | --- | --- | --- | --- | --- | --- |
| C=C(CC)C(=O)c1ccc(OCC(=O)NCCc2ccc(OP(=O)(OCC)OCC)cc2)c(Cl)c1Cl | 1100 | 2.9 | 3200 | 4 | 800 |  |  |  |
| C=C(CC)C(=O)c1ccc(OCC(=O)N2CCN(c3ccc(OC)cc3)CC2)c(Cl)c1Cl | 800 | 4.5 | 3600 | 9 | 400 | Active | Active |  |
| C=C(CC)C(=O)c1ccc(OCC(=O)NCCc2ccc(OP3(=O)OCCCO3)cc2)c(Cl)c1Cl | 1200 | 2.8 | 3400 | 6.8 | 500 |  |  |  |
| C=C(CC)C(=O)c1ccc(OCC(=O)NCCc2ccc(OP(=O)(OCC)OCC)c(OC)c2)c(Cl)c1Cl | 800 | 2.8 | 2300 | 3.2 | 700 |  |  |  |
| CCC(C)C(=O)c1ccc(OCC(=O)N2CCN(c3ccc(O)cc3)CC2)c(Cl)c1Cl (configuration not stated) |  |  |  |  |  | Active | Active |  |
| C=C(CC)C(=O)c1ccc(OCC(=O)N2CCN(c3ccc(OP(=O)(OC)OC)cc3)CC2)c(Cl)c1Cl | 800 | 3.6 | 2900 | 17 | 170 |  |  | IC50 [6]: 1100 nM; IC50 [7]: 2200 nM; IC50 [8]: 1400 nM; IC50 [9]: 800 nM; IC50 [10]: 500 nM |
| C=C(CC)C(=O)c1ccc(OCC(=O)NCCc2ccc(OP(=O)(OC)OC)cc2)c(Cl)c1Cl | 1200 | 0.58 | 700 | 1.75 | 400 |  |  | IC50 [6]: 800 nM; IC50 [7]: 2800 nM; IC50 [8]: 1500 nM; IC50 [9]: 1500 nM; IC50 [10]: 900 nM |
| C=C(CC)C(=O)c1ccc(OCC(=O)N2CCN(c3ccc(OP(=O)(OCC)OCC)cc3)CC2)c(Cl)c1Cl | 500 | 5.6 | 2800 | 9.3 | 300 |  |  |  |
| C=C(CC)C(=O)c1ccc(OCC(=O)NCCc2ccc(O)c(OC)c2)c(Cl)c1Cl | 1600 | 2.8 | 4500 | 5.6 | 800 | Active | Active | GSH reduction activity (HL60 (Homo sapiens)): Active; Activity (KB [11]): Active; IC50 [12]: 2600 nM; Activity (HL-60 [13]): Active |
| CCC(C)C(=O)c1ccc(OCC(=O)NCCc2ccc(O)cc2)c(Cl)c1Cl (configuration not stated) |  |  |  |  |  | Active | Active | Activity [14]: 46.7%; Activity [15]: 41.9%; Activity [16]: 2.2%; Activity [17]: 7.9%; Activity [18]: 51.7%; Activity [19]: 42.1%; Activity [20]: 3.3%; Activity [21]: 4.2% |
| C=C(CC)C(O)c1ccc(OCC(=O)NCCc2ccc(O)cc2)c(Cl)c1Cl (configuration not stated) |  |  |  |  |  | Active | Active | Activity [14]: 50.5%; Activity [15]: 41.5%; Activity [16]: 0.6%; Activity [17]: 5.2%; Activity [18]: 51.9%; Activity [19]: 42.3%; Activity [20]: 2%; Activity [21]: 6.1% |
| CCC(C)C(=O)c1ccc(OCC(=O)N2CCN(c3ccc(OC)cc3)CC2)c(Cl)c1Cl (configuration not stated) |  |  |  |  |  | Active | Active |  |
| C=C(CC)C(=O)c1ccc(OCC(=O)N2CCN(c3ccc(OP4(=O)OCCC(c5cccc(Cl)c5)O4)cc3)CC2)c(Cl)c1Cl (configuration not stated) | 900 | 8.7 | 7800 | 21 | 400 |  |  |  |
| C=C(CC)C(=O)c1ccc(OCC(=O)NCCc2ccc(OP3(=O)OCCC(c4cccc(Cl)c4)O3)cc2)c(Cl)c1Cl (configuration not stated) | 900 | 2.4 | 2200 | 3.1 | 700 |  |  |  |
